Article PMC6607395 (Molecular Pharmaceutics, 2019)

Columns and labels:
[1] = target: Cathepsin B from human liver (Homo sapiens, UniProt P07858); experiment: MMAE release following cathepsin B cleavage; type: in vitro ADME; conditions: 20 μM compound, cathepsin B 100 nM, pH 5.5, 37 °C, within 15 min
In short: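 Human liver cathepsin B was activated for 15 min at ambient temperature in 25 mM sodium acetate, 1 mM EDTA and 9.2 mM DTT, pH 5.5. It was then used at 100 nM with 20 μM substrate in 25 mM sodium acetate/1 mM EDTA, pH 5.5, at 37 °C. Aliquots taken at 0, 15, 30 min, 1 h and 2 h were quenched in acidified acetonitrile–water, chilled and centrifuged. Free MMAE was quantified by HPLC-UV at 210 nm, and its identity was confirmed by LC–MS/MS.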

[2] = target: rhPSMA (Homo sapiens, UniProt Q04609); experiment: PSMA enzyme inhibition assay; type: biochemical
Sequence of rhPSMA (Q04609 whole entry): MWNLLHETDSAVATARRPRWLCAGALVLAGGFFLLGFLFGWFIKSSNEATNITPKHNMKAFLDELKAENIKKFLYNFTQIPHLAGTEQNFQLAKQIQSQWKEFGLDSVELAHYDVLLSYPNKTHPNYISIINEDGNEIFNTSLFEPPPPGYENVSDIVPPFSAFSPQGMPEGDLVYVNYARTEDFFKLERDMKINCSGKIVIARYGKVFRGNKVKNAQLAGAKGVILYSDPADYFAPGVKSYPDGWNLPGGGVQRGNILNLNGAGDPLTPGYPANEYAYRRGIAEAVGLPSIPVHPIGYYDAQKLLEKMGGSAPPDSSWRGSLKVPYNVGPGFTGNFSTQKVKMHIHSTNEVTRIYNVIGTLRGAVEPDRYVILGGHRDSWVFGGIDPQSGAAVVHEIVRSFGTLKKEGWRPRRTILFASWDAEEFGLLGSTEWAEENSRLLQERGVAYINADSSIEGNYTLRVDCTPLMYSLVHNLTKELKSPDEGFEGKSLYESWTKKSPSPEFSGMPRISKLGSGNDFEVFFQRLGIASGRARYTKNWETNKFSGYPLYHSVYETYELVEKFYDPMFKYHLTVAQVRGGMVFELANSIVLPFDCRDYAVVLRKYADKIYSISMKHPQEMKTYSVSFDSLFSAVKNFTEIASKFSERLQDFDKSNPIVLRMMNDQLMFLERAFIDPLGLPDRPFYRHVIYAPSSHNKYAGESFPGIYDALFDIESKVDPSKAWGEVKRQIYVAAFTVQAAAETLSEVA

[3] = test system: LNCaP (PSMA+) tumors; experiment: In vivo imaging and biodistribution, LNCaP xenograft; design: species or system mouse; conditions: for ex vivo tissue biodistribution: 72 h postinjection, 17 nmol/kg; for whole body fluorescence signal over time: LNCaP model, 17 nmol/kg tail vein, 1–72 h
In short: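 Male athymic nu/nu mice (5 weeks old) carried subcutaneous LNCaP (5 × 10^6 cells) or DU145 (1 × 10^6 cells) flank tumours in 1:1 HBSS/Matrigel, grown to 100–150 mm3. Each received one tail-vein injection of 17 nmol/kg in 1% DMSO/99% saline (n = 3). Whole-body imaging ran at 1, 4, 24, 48 and 72 h (ex 685, em 800 nm). At 72 h, tumours, liver, kidney, heart and blood were excised, rinsed, weighed and imaged ex vivo, and mean AFU/mg was calculated.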

[4] = test system: DU145 (PSMA−) tumors; experiment: In vivo imaging and biodistribution, DU145 xenograft; design: species or system mouse; conditions: DU145 model, 17 nmol/kg tail vein, 1–72 h
[5] = Pharmacokinetic profile in rats; conditions: rat; for presence in plasma over time: single IV 0.1 μmol/kg
[6] = target: human TTR (Homo sapiens, UniProt P02766); experiment: Fluorescence polarization; type: binding
[7] = target: TTR in human serum (Homo sapiens, UniProt P02766); experiment: Fluorescent probe exclusion; type: binding; conditions: for TTR occupancy: 10 μM ligand, human serum (TTR ∼5 μM), after 3 h relative to probe alone

| Compound | Ki ([2]; Ki on PSMA, absence of TTR) [nM] | ex vivo tissue biodistribution [3] | whole body fluorescence signal over time [3] | whole body fluorescence signal over time [4] | presence in plasma over time [5] | Kd [6] [nM] | TTR occupancy [7] [%] | also measured |
| --- | --- | --- | --- | --- | --- | --- | --- | --- |
| CC[C@H](C)[C@@H]([C@@H](CC(=O)N1CCC[C@H]1[C@H](OC)[C@@H](C)C(=O)N[C@H](C)[C@@H](O)c1ccccc1)OC)N(C)C(=O)[C@@H](NC(=O)[C@H](C(C)C)N(C)C(=O)OCc1ccc(NC(=O)[C@H](CCCNC(N)=O)NC(=O)[C@@H](NC(=O)CCCCCN2C(=O)CC(SCCC(=O)N[C@@H](Cc3cn(CCOCCNCCCCCCOc4cc(OCCCc5c(C)n[nH]c5C)cc(C(=O)O)c4)nn3)C(=O)NCCCCCC(=O)NCCCC[C@H](NC(=O)N[C@@H](CCC(=O)O)C(=O)O)C(=O)O)C2=O)C(C)C)cc1)C(C)C (stereo partly shown) [TFM2] |  |  |  |  |  |  |  | MMAE release [1]: 98% |
| C#CC[C@H](NC(=O)CCCCC[N+]1=C(C=CC2=CC(=CC=C3N(C)c4ccc(S(=O)(=O)O)cc4C3(C)C)CCC2)C(C)(C)c2cc(S(=O)(=O)[O-])ccc21)C(=O)NCCCCCC(=O)NCCCC[C@H](NC(=O)N[C@@H](CCC(=O)O)C(=O)O)C(=O)O [BFM1] | 20.7 | accumulated predominantly in PSMA expressing LNCaP tumors, with no substantial fluorescence activity in other tissues except kidneys | significantly reduced at 4 h postinjection and reduced to the background level at 24 h | significantly reduced at 4 h postinjection and reduced to the background level at 24 h | no measurable amount of BFM1 after 4 h |  |  |  |
| Cc1n[nH]c(C)c1CCCOc1cc(OCCCCCCNCCOCCn2cc(C[C@H](NC(=O)CCCCC[N+]3=C(C=CC4=CC(=CC=C5N(C)c6ccc(S(=O)(=O)O)cc6C5(C)C)CCC4)C(C)(C)c4cc(S(=O)(=O)[O-])ccc43)C(=O)NCCCCCC(=O)NCCCC[C@H](NC(=O)N[C@@H](CCC(=O)O)C(=O)O)C(=O)O)nn2)cc(C(=O)O)c1 [TFM1] | 32.8 | accumulated predominantly in PSMA expressing LNCaP tumors, with no substantial fluorescence activity in other tissues except kidneys | maintained a very high fluorescence signal at 4 h and the signal was maintained for up to 48 h postinjection | maintained a very high fluorescence signal at 4 h and the signal was maintained for up to 48 h postinjection | still present even after 24 h | 374 | 57.6 ± 1.9 | Ki ([2]; Ki on PSMA in the presence of TTR, 1 μM TTR): 33.8 nM; fold enhanced uptake in LNCaP compared to BFM1 ([3]; excised tumors, 72 h): ~3 fold; fold higher fluorescent signal in LNCaP compared to DU145 tumors ([3]; excised tumors, 72 h): ~7 fold; fold higher MRT compared to BFM1 ([5]; IV 0.1 μmol/kg): ~16 fold; fold increase in t1/2 compared to BFM1 ([5]; IV 0.1 μmol/kg): ~6.6 fold |
| Cc1n[nH]c(C)c1CCCOc1cc(OCCCCCCN)cc(C(=O)O)c1 [ligand 2] |  |  |  |  |  | 48.9 |  | receptor occupancy at 10 µM ([7]; read-out: TTR occupancy): 80.4 ± 0.7% |
| O=C(O)c1ccc2nc(-c3cc(Cl)cc(Cl)c3)oc2c1 [tafamidis, reference compound] |  |  |  |  |  |  | 50.8 ± 2.0 |  |
| C#CCC(N)C(=O)NCCCCCC(=O)NCCCCC(NC(=O)NC(CCC(=O)O)C(=O)O)C(=O)O (stereo not shown) [ligand 22] | 9.5 |  |  |  |  |  |  |  |
